Measurements: the EternaBench riboswitch data

System: MS2 coat protein
Assay: apparent Kd, MS2 coat protein; higher = weaker binding; RNA-MaP array; FMN 200 µM where present
Outline: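 Stalled E. coli RNA polymerase transcribed the designs on Illumina sequencing-chip clusters. SNAP-549-labelled MS2 coat protein was titrated from 0.7 or 1.5 nM, doubling to 3 µM, without and then with constant ligand, in 100 mM Tris-HCl pH 7.5, 80 mM KCl, 4 mM MgCl2, BSA, DTT, yeast tRNA and Tween-20. Per-cluster binding curves were fitted to green signal normalised to red-channel RNA signal and control-cluster median Fmax. The apparent Kd is the median of the filtered fits.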

[1] = designed as: ON switch for flavin mononucleotide, no ligand
[2] = ligand present: flavin mononucleotide, designed as: ON switch for flavin mononucleotide
[3] = designed as: OFF switch for flavin mononucleotide, no ligand
[4] = ligand present: flavin mononucleotide, designed as: OFF switch for flavin mononucleotide

Sequence	apparent Kd [1]	apparent Kd [2]	apparent Kd [3]	apparent Kd [4]
GAGGAAAGGUAGCCCGACGUACCAGCAGAAGGGUGAUCAGACAUGAGGAUCACCCAUGUAGGAACACAGGAUAUGCAUGCACUU	80 nM	27.8 nM	–	–
AAAAAACAUGAGGAUCACCCAUGUGAGGAUAUCGAAAAGUCAAAGAAAAAGACGAAAACGAGAAGGCACAAAAA	–	–	53.8 nM	65.8 nM
CGGACCGGCUCAGGAUAUGGGUGCUCAAAAGACAUGAGGAUCACCCAUGUCUCAAGCUGUGCACAUCAGAAGGGAGCUUCGGGU	13.3 nM	16.3 nM	–	–
AUCUUUAACAUAGGAUAUAGUAUGAUGGUUUAAUUAGAAGGAUGUCACAUGAGGAUCACCCAUGUAAUAGGAUUACCCAUGUAU	–	–	20.2 nM	15.7 nM
GCAGGGUAUGAGAAGGCAUAAUUUAUCUAACCACAUGAUUACAUGAGGAUCACCCAUGUUUCCAAUGAGGAUAUCAUACCGUGC	–	–	8.05 nM	7.54 nM
CGUUGGUUAGGAUAUGCCCUCCUGGUGGGAAGGCCGGGUGGGUAGAAGGGACAUGAGGAUCACCCAUGUAUGGA	–	–	72.3 nM	26.8 nM
UUUAAUUAGUAAGGAUAUACUAGUGAUUAGCUUGUAGAAGGUACAGUCUUAUGUAUAACAAAUUAACAUGAGGAUCACCCAUGU	10.6 nM	7.99 nM	–	–
GGACUGGACUAGAAGGGUGAUGCGCUCGCAGACACAGGAUAUAGUCACAUGAGGAUCACCCAUGUCGGUCCAAGUGAAGAAACU	98.2 nM	24.4 nM	–	–
UAUAUACAUGAGGAUCACCCAUGUCAGGAUAUGCGCCGAUUAUAUACAUAAGAUCGGUGCAGAAGGGACACUAA	–	–	35.5 nM	67.2 nM
UAAUAAUAAUAAUACGUCAUUACAUGAGGAUCACCCAUGUAUAAGGAUAUGCAGUGGAAUACACUGCAGAAGGUAUACAAGACG	–	–	22.6 nM	26.7 nM
GGACCGCUUAGAAUUAGCGGCCGGCAGGAUAUGACAUGAGGAUCACCCAUGUGAACUCCAUUGGGUCAGAAGGGCCACGACACA	–	–	23.9 nM	86.4 nM
GGAUCUUGGGUCAGGAUAUGCUGAUAGUUAUGUCAGCAGAAGGGACAUGAGGAUCACCCAUGUGCUUGGUUUUG	–	–	12.9 nM	39.6 nM
GGGUACAUCGGAGGAUAUCAUGUCAAUACAUGAGGAUCACCCAUGUCGAUGGAGACAUCGGAGAUUGAGAAGGCCGAUGUACCG	66.5 nM	6.99 nM	–	–
UUUUUACAUGAGGAUCACCCAUGUCAGGAUAUCGUUAUAUUUUAUUAUUUUAUUUUUUCGAGAAGGGACUAUUA	–	–	90.3 nM	58.6 nM
UGCAUGUAUGAGAAGGCUAAUUUGGACAUUAUUUAUGAUGAUGUUUAGGUUAGAGGAUAUUGGGACAUGAGGAUCACCCAUGUA	–	–	21.5 nM	18 nM
CAGGACAGAGGAUAUACAUAGAUACAGAUUCAUGUAGAACUACAUGAGGAUCACCCAUGUAGAAGGCUGUCCUG	–	–	29.5 nM	300 nM
UACUGGUGUGAGAAGGGACGUAUCUCCAUGAGGGUAGGGCUAUUAGAGAAGUCAGGAUAUCACAUGAGGAUCACCCAUGUGACG	–	–	8.25 nM	9.9 nM
ACUAGAUGCGUGAAAUAACACAUGAGGAUCACCCAUGUGACACAGGAUAUAACCAGAUCAGAAAGUUAGAAGGGUGAGCACGCA	39.2 nM	21.2 nM	–	–
AUCCGGCGUGUAGGAUAUGGAACCGAUUAGGAUCCAGAAGGACAUGAGGAUCACCCAUGUACAUGUAAACAGUCAUCACCGGAA	–	–	10.9 nM	65.3 nM
GCUGGACAAGGAUAUGCAUUCGUGCUUCGGCACGUAAGGUCACAUGAGGAUCACCCAUGUAGAAGGUGUCCAGC	–	–	18.6 nM	34 nM
ACAUUGCGAGGAUAUACAUGAGGAUCACCCAUGUGGUGGCAGAUACGGUAGGACUAGUGUAGAAGGUGUCAUGG	–	–	490 nM	397 nM

Sequence	apparent Kd [1]	apparent Kd [2]	apparent Kd [3]	apparent Kd [4]
CCUCUACAUGAGGAUCACCCAUGUGAGGAUAUAUGCCCAUUACGCCAAGAGCGUGAUGAUAGAAGGCACAGGGU	–	–	22 nM	72.7 nM
ACGAACCUAGGAUAUACAUGAGGAUCACCCAUGUACUACUAUCCAUGAAUGACCCUCGGUAGAAGGAGGAUCAA	–	–	18.1 nM	21.5 nM
GGAAAUCAUGUAGGAUAUGCAUGGCGAAGCUACGCAGAAGGACAUGAGGAUCACCCAUGUUAUAGCGUCCGUGAAAGGAUGCAA	–	–	39.7 nM	120 nM
UGUUGUAUUACAGGAUAUCUAUUAAUUUUAUUUAGAGAAGGGUAUUCACAUGAGGAUCACCCAUGUAUAUACGAGGAAGUUGUG	53.7 nM	57.1 nM	–	–
AGAAAGUGAGGAUAUACAUGAGGAUCACCCAUGUAGAACGAGAGUUAUAAAAAUGGAAGUAGAAGGCACAAAAG	–	–	34.3 nM	37.1 nM
UGCUACGUUUCGUAGCAGCUAGGUGAGGAUAUUCAAUUUUUCACAUGAGGAUCACCCAUGUAUGUGAAGAAGGCGCCUAGAAAC	11.6 nM	4.61 nM	–	–
AGAAACUACGAGAAGGACAUAUGGUUCUUCAGUUACAUGAGGAUCACCCAUGUAGGAUAUCGUAGUUUCAGGAUCGUGAGAUCA	–	–	7.33 nM	21.7 nM
GAGCGAAAGCUCAAUGUCGAUAGCAGAAGGACAUCCAAUAACAUGAAAACAUGAGGAUCACCCAUGUAGGAUAUGCUAUCGACU	–	–	5.55 nM	6.55 nM
UUAACUCAUGUAGGAUAUGCAUGGCGAAGCUACGCAGAAGGACAUGAGGAUCACCCAUGUUCUAGCUACCGAGUUCGGUGGCAA	–	–	92 nM	272 nM
UGAGCCUCGUGAGGAUAUACAUGAGGAUCACCCAUGUAAAUGGAAGAACGGAGGAAACUCCGAAUGUAGAAGGCACGAGGCUCA	–	–	145 nM	773 nM
GCGUAUUAGGUGUAGCUAGACAUUCAAGAAGGGUGAAGAACAUGAGGAUCACCCAUGUAGUUUUUACAGGAUAUUGAUUUACGC	269 nM	14.9 nM	–	–
CAGAAGUCAGGAUAUGCAUGGCGGGACUUGCGUCGUGGCGUGCAGAAGGGACAUGAGGAUCACCCAUGUGGAGG	–	–	171 nM	222 nM
GUAUACGAUGAGGAUAUAUGAUAUCAAAGCAUCAUAGAAGGCAUCACAUGAGGAUCACCCAUGUGAUCUUCUUU	–	–	18.1 nM	65.2 nM
GUCUGUUACGAGAAGGACAAUUGGAUGCAGGCUGUAGGAUAUCGAGGCAGACAUGAGGAUCACCCAUGUAGGCUUACGAUGGGU	–	–	11.7 nM	19.1 nM
CUUCUGUCAGGAUAUGCGAAUCGGCACUGGGUCAGUGGCGAGCAGAAGGGACAUGAGGAUCACCCAUGUAAAGU	–	–	32.8 nM	131 nM
CUAUUGGCAGGAUAUGCUUUUUUAGACAUGAGGAUCACCCAUGUGAUGAAUAUUGGGUUUGCAGAAGGGCCUGAAU	–	–	75.1 nM	111 nM
CGCUAUGAUGGGUUUAAUGGAGCAUAGGAUAUGCUUGUACAUGAGGAUCACCCAUGUUAUAUUGUGCAGAAGGGUGCAUUUGCG	433 nM	157 nM	–	–
CGUAACUACAUAGGAUAUUGAUACAUGAGGAUCACCCAUGUUUUUGGGAUUAGUUUAAUAUUAAGCAAGAAGGAUGAAGUUACG	45.4 nM	31.1 nM	–	–
AGUUGGCGAGGAUAUACAUGAGGAUCACCCAUGUGAAUAAUAAUAGUGAGGAAGAAAAGUAGAAGGCGCUGACA	–	–	49.7 nM	237 nM
AAGAAGUGAGGAUAUCCUGCUCGUCACUUGCGUGAUGAGUAGGAGAAGGCACAUGAGGAUCACCCAUGUAAAGA	–	–	37.4 nM	41.6 nM
GUUAGUUAAGGAUAUACUGGGAGCUGCGGCGUCUCGCCGCAACAUGAGGAUCACCCAUGUAGAAGGUGACCAUU	–	–	320 nM	229 nM
